Experimental data as given in ChEMBL document CHEMBL3632619, “Angucyclines and Angucyclinones from Streptomyces sp. CB01913 Featuring C-Ring Cleavage and Expansion” (J Nat Prod, 2015).
Values after ≈ are worked out from the molar mass of the structure shown. Active and inactive are the calls of the source. The calls are words filed in the database; no cut-off is given here.

How the values were obtained:
[1] = tested on: SF-539; experiment: Cytotoxicity against human SF539 cells after 72 hrs by MTS assay; assay type: functional, cell-based; conditions: SF-539, 72 h
[2] = tested on: NCI-H226; experiment: Cytotoxicity against human NCI-H226 cells after 72 hrs by MTS assay; assay type: functional, cell-based; conditions: NCI-H226, 72 h
[3] = tested on: Staphylococcus aureus; experiment: Antibacterial activity against Staphylococcus aureus ATCC 25923 after 18 hrs by broth microdilution method; conditions: ATCC 25923, 18 h
[4] = tested on: MDA-MB-468; experiment: Cytotoxicity against human MDA-MB-468 cells after 72 hrs by MTS assay; assay type: functional, cell-based; conditions: MDA-MB-468, 72 h
[5] = tested on: Escherichia coli; experiment: Antibacterial activity against Escherichia coli ATCC 25922 after 12 hrs by agar diffusion method; assay type: functional, organism-based
Summary of the method: (§1)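 Filter-paper disc on tryptic soy agar receiving 25 µL of compound at 2 mM in H2O; plates incubated 37 °C for 12 h, then inhibition zone scored; tetracycline as positive control.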

[6] = tested on: Mycolicibacterium smegmatis; experiment: Antibacterial activity against Mycobacterium smegmatis ATCC 607 after 18 hrs by broth microdilution method; conditions: ATCC 607, 18 h
[7] = tested on: SF-295; experiment: Cytotoxicity against human SF295 cells after 72 hrs by MTS assay; assay type: functional, cell-based; conditions: SF-295, 72 h
[8] = tested on: M14; experiment: Cytotoxicity against human M14 cells after 72 hrs by MTS assay; assay type: functional, cell-based; conditions: M14, 72 h
[9] = tested on: Escherichia coli; experiment: Antibacterial activity against Escherichia coli JM 109 after 12 hrs by agar diffusion method; assay type: functional, organism-based; summary of the method: as §1
[10] = tested on: Bacillus subtilis; experiment: Antibacterial activity against Bacillus subtilis ATCC 23857 after 18 hrs by broth microdilution method; conditions: ATCC 23857, 18 h

Row | Structure (SMILES) | MIC [3] [µg/mL] | MIC [6] [µg/mL] | MIC [10] [µg/mL] | IC50 [1] [µM] | IC50 [2] [µM] | IC50 [4] [µM] | Activity [5] | IC50 [7] [µM] | IC50 [8] [µM] | Activity [9]
1 | COc1cccc(C(=O)c2c(O)ccc3c2C(=O)C[C@](C)(O)C3)c1CO | > 100 | 93 (≈ 261 µM) | 85 (≈ 239 µM) | > 100 | > 100 | > 100 | inactive | > 100 | > 100 | inactive
2 | COc1cccc2c1C(=O)c1ccc3c(c1C2O)C(=O)C[C@](C)(O)C3 (stereo partly drawn) | > 100 | > 100 | > 100 | 12 | 7.2 | 52 | inactive | 3.1 | 31 | inactive
3 | CO[C@@]12[C@H](COC(N)=O)C3=C(C(=O)C(C)=C(N)C3=O)N1C[C@@H]1N[C@@H]12 [MITOMYCIN] | – | – | – | 0.038 | 0.58 | 0.5 | – | 0.54 | 0.47 | –

Continued, in another order:

Row | MIC [3] [µg/mL] | MIC [6] [µg/mL] | MIC [10] [µg/mL] | Structure (SMILES) | IC50 [1] [µM] | IC50 [2] [µM] | IC50 [4] [µM] | Activity [5] | IC50 [7] [µM] | IC50 [8] [µM] | Activity [9]
4 | > 100 | > 100 | 25 (≈ 74.3 µM) | COc1cccc2c1C(=O)c1ccc3c(c1C2=O)C(=O)C[C@](C)(O)C3 | 10 | 4.6 | 27 | inactive | 17 | 9.7 | inactive
5 | 6.7 (≈ 15.1 µM) | 11 (≈ 24.8 µM) | 13 (≈ 29.3 µM) | CN(C)[C@@H]1C(O)=C(C(N)=O)C(=O)[C@@]2(O)C(O)=C3C(=O)c4c(O)cccc4[C@@](C)(O)[C@H]3C[C@@H]12 [TETRACYCLINE] | – | – | – | – | – | – | –
6 | 11 (≈ 34.1 µM) | 9.7 (≈ 30.1 µM) | 8.1 (≈ 25.1 µM) | C[C@]1(O)CC(=O)c2c(ccc3c2C(=O)c2cccc(O)c2C3=O)C1 [TETRANGOMYCIN] | 3.2 | 7.2 | 16 | inactive | 12 | 2.4 | inactive
